To fix the notation:
B1: tRNA (parent)
chain: GUUCCGUUGGCGUAAUGGUAACGCGUCUCCCUCCUAAGGAGAAGACUGCGGGUUCGAGUCCCGUACGGAACG

Fewer inactive variants are shown than the library holds.

In this data set the parent is B1. The experiment in a line: yeast fitness relative to wild type (ratio to wild type); higher = fitter; tRNA-Arg(CCU), competitive growth, 37 C, YPD. The gist of the method: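 Amplicons of the tRNA-Arg(CCU) gene were sequenced, 100-nucleotide paired-end, from the start population and from each end population of a pooled yeast competition. The competition, in six parallel replicates, lasted 24 hours in YPD at 37°C. Fitness relative to wild type was calculated from changes in genotype frequencies. Genotypes had to have ≥ 100 starting reads, and estimates < 0.5 were set to 0.5.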
C30A A42C C66A: the yeast fitness was determined as 0.719.

Take C5U U28A C30G: the yeast fitness is no more than 0.5.

Take U2G A21C C22U A70U: the yeast fitness was no more than 0.5.

For the variant A21U A65U, the yeast fitness is 0.793.

As to U35G C66U, the yeast fitness was 0.681.

Consider G10C C33A A40U U54A, for which the yeast fitness is no more than 0.5.

Take U7C C11A C27G A57G: the yeast fitness is no more than 0.5.

Consider A15G A45U, for which the yeast fitness was 0.987.

Turning to A14G C22U C34U U54C C55A, the yeast fitness is no more than 0.5.

Consider C4G C11U C33A U59C, for which the yeast fitness came to 0.707.

For U2C C24G C29U A69C, the yeast fitness is no more than 0.5.

For the variant C4G C29A C46A G58A, the yeast fitness turned out to be 0.525.

In the case of U16C C24G C30G A36U C66U, the yeast fitness is no more than 0.5.

Regarding U8C C22U G23C C33G C49U, the yeast fitness is no more than 0.5.

For C5A G48A, the yeast fitness amounted to 0.871.

For the variant U16G C30G C55G, the yeast fitness is no more than 0.5.

Consider G10C U13A A14G A20G C22A C24G G52C, for which the yeast fitness was no more than 0.5.

For A40G U54C G68C, the yeast fitness was no more than 0.5.

For U32A A42C, the yeast fitness was found to be 0.817.

Take G18A C24G G56A C66U: the yeast fitness was no more than 0.5.

With C4G C5U U13A A40C G58A G68C, the yeast fitness was no more than 0.5.

On to U3C C31U A57G, for which the yeast fitness is 0.778.

Regarding U2C U3C C34A G44C C46U G51A, the yeast fitness is no more than 0.5.

On to C4U U26C G44A G52A C66U, for which the yeast fitness is no more than 0.5.

For U2C G6C A42G A65U G67A, the yeast fitness was no more than 0.5.

Regarding C66G G67C, the yeast fitness amounted to 0.733.

As to G6C A20U C30G C66U, the yeast fitness was no more than 0.5.

For G6C A14U C66U A69C, the yeast fitness was no more than 0.5.

Take G9A G18A A21C C29U G58C C66G: the yeast fitness is no more than 0.5.

As to G17A C46U U59A, the yeast fitness is 0.584.

Regarding C4G, the yeast fitness came out at 1.01.

As for C5U C11A, the yeast fitness was 0.586.

Turning to U2A C30A G52A A65U, the yeast fitness was no more than 0.5.

Consider A20C U28A C62U G67A, for which the yeast fitness is no more than 0.5.

With G12A C24A A45G G50A, the yeast fitness was no more than 0.5.

On to C11G C24G C30U A43U C60G A65C, for which the yeast fitness was no more than 0.5.

On to G58C G67A, for which the yeast fitness is 0.807.

Consider C11G A20C G23A G52C C61U, for which the yeast fitness is 0.662.

Take C22U C30U A57G: the yeast fitness is no more than 0.5.

Take C22U C46G C49A C60A A70C: the yeast fitness was no more than 0.5.

As to A40C U54A C62U, the yeast fitness was no more than 0.5.

For A21C G25C, the yeast fitness was determined as 0.896.

As for C4G U8C U16A A21C C24G A37U C55U C62U A69U, the yeast fitness was no more than 0.5.

On to C11A C62A, for which the yeast fitness is no more than 0.5.

As to U13A C33U A45C C46G U54C A69U, the yeast fitness was no more than 0.5.

For the variant U13C U47C U64G G68C, the yeast fitness was no more than 0.5.

As for U19A C34G A43C, the yeast fitness stood at 0.534.

Take U19C G38C G44C C46A: the yeast fitness stood at 0.872.

For C5G U26G C34G A40C C46U, the yeast fitness was no more than 0.5.

As to G12A A20C C49G, the yeast fitness was 0.539.

Turning to A14U A15G C34G C61U A70C, the yeast fitness is no more than 0.5.

With U16C C27G G52A C60G A69U A70C, the yeast fitness is no more than 0.5.

On to A40C G50A, for which the yeast fitness is 0.619.

As for G10A G56A C60U, the yeast fitness is no more than 0.5.

As for C4G G12A G38C C66U, the yeast fitness is no more than 0.5.

C31G A57C C62G: the yeast fitness is 0.703.

Regarding A14U U26A G58C, the yeast fitness is no more than 0.5.

U54A C61G A65U: the yeast fitness is no more than 0.5.

As to C31G U32C A37U, the yeast fitness is no more than 0.5.

U3C U7A G25A A42U U64A: the yeast fitness is no more than 0.5.

As for A20U U26C C62G, the yeast fitness was no more than 0.5.

For the variant C11A A14G A15G C22A G23A C33A G38C A70U, the yeast fitness is no more than 0.5.

Take U2C A40G: the yeast fitness worked out at 0.984.

For the variant C22G C60A, the yeast fitness came to 0.679.

Turning to C5G A20U G56A, the yeast fitness worked out at 0.572.

Consider G9A A21U A36G A40C A69U, for which the yeast fitness was no more than 0.5.

C11A C34G G50A: the yeast fitness worked out at 0.681.

With U13A U32C G63A, the yeast fitness amounted to 0.572.

As for G18U A21U G52A, the yeast fitness is no more than 0.5.

With C4U C34G G41C G56C G58A G63C A65U, the yeast fitness was no more than 0.5.

Turning to U19C U28C C49A, the yeast fitness came to 0.584.

For C30U U59G C66U G68A, the yeast fitness is no more than 0.5.

For G9A G39A A45G G50A G63U A69U, the yeast fitness is no more than 0.5.

As for G23A C24G A40U A65U, the yeast fitness was no more than 0.5.

As to G12A A15G A43C, the yeast fitness is no more than 0.5.

Turning to G39C C46U, the yeast fitness worked out at 0.98.

For the variant C5G U47C G51A A65C, the yeast fitness came out at 0.548.

U3C G23C C30A G38C: the yeast fitness was no more than 0.5.

Consider C31U U32C U54G C55U C61U, for which the yeast fitness is no more than 0.5.

G10A C55U C61A: the yeast fitness was no more than 0.5.

Regarding C46U G68A, the yeast fitness came out at 0.9.

C27U U47C G68A: the yeast fitness worked out at 0.672.

Regarding C24G C27U C33U G50C C66U, the yeast fitness is no more than 0.5.

For U2A G6C G38A, the yeast fitness worked out at 0.592.

In the case of C27U G51C C55A A65C, the yeast fitness was no more than 0.5.

As for A36U C55U G56A, the yeast fitness was found to be 0.864.

As to C24A U26G G56C, the yeast fitness was no more than 0.5.

Regarding C4U U7A G39C, the yeast fitness is no more than 0.5.

With A40U A43C G67U, the yeast fitness is 0.724.

C22U U28A C55G A57C: the yeast fitness is no more than 0.5.

On to G6A A21G C33G A57U C62U, for which the yeast fitness was no more than 0.5.

C5U C11A A21G G23C: the yeast fitness is no more than 0.5.

For the variant A15C C30A C34A A42C G56A A57U, the yeast fitness was no more than 0.5.

As for G12A C30U A45C C60G, the yeast fitness is no more than 0.5.

For the variant C11U C22U C34A A40U, the yeast fitness is no more than 0.5.

G23A C34A A43U U47C C62G C66A: the yeast fitness is 0.689.

Take G25A C30U A36C: the yeast fitness is no more than 0.5.

With U3A C4U C31A C66G G68C, the yeast fitness was no more than 0.5.

Take A21U A40C: the yeast fitness came to 0.727.

For the variant C31A G56A G67A A69U, the yeast fitness was no more than 0.5.

For G12C A14U C29U, the yeast fitness is no more than 0.5.

In the case of G12A U32G U35A G38C G51C C66U, the yeast fitness was no more than 0.5.

On to A20C A42G, for which the yeast fitness amounted to 0.842.

Regarding G6C G48C, the yeast fitness was found to be 0.837.

Consider C30U A40C U59C A65G, for which the yeast fitness is no more than 0.5.

With C34U G56A A70G, the yeast fitness is no more than 0.5.

In the case of C4A A15G C31G G50A, the yeast fitness was no more than 0.5.

For C5G A21G G51A, the yeast fitness was 0.617.

As to U2A U8C U47A G68C, the yeast fitness was no more than 0.5.

As to U26C C61U C62G, the yeast fitness is no more than 0.5.

As to A21G U26C G48C, the yeast fitness amounted to 0.615.

As for G51A C61A C62G, the yeast fitness was no more than 0.5.

For U26C C61G G63A A69U, the yeast fitness worked out at 0.532.

In the case of G25A G50C, the yeast fitness worked out at 0.929.

For C4U C11U C24A U47G, the yeast fitness is 0.557.

Turning to U2A G9A U13A, the yeast fitness stood at 0.645.

Take G9A C11G U19C A20G G56A C60G: the yeast fitness was no more than 0.5.

In the case of U28C G52C, the yeast fitness is 0.668.

In the case of G10A G48A A69C, the yeast fitness came out at 0.628.

Consider C5U C22U A37C C55A A69U, for which the yeast fitness is no more than 0.5.

Take U16C C34A A37G: the yeast fitness was no more than 0.5.

Consider U2G A42C U47A G63C A69C, for which the yeast fitness was 0.558.

Take U3C C31A C49G A70C: the yeast fitness is no more than 0.5.

For U3A A20G C29U G48C, the yeast fitness was no more than 0.5.

As for G18C A57U G67C, the yeast fitness is no more than 0.5.

C22U A40U A43U: the yeast fitness was no more than 0.5.

On to U3A G39A C49U, for which the yeast fitness worked out at 0.559.

A15G G63A: the yeast fitness amounted to 0.926.

As for C49A A65C, the yeast fitness is 0.686.

With A40U A42G A57U, the yeast fitness amounted to 0.576.

As for G44C A65U, the yeast fitness was 0.873.

With C5U A15G A42U, the yeast fitness worked out at 0.703.

C5U A21G C27U G41A C66A: the yeast fitness is no more than 0.5.

Turning to U7C A20U A40C C46U C55G A70U, the yeast fitness came to 0.582.

As to C46G A57G, the yeast fitness came to 0.987.

Regarding G12A G25A C30G G58C C66A, the yeast fitness was no more than 0.5.

Regarding U64C, the yeast fitness came to 0.985.

In the case of G58A C62U A69C, the yeast fitness was determined as 1.1.

For U28A G50U, the yeast fitness amounted to 0.622.

For A36C U54C, the yeast fitness is no more than 0.5.

Take C33A U47A: the yeast fitness was 0.777.

Consider U16A U47C, for which the yeast fitness is 1.01.

G9A A21G C62U G63C A70C: the yeast fitness is 0.52.

As to U16G A20G, the yeast fitness is 1.

Take C5U C22A C31U G68C: the yeast fitness was no more than 0.5.

For U13G U16C G63C, the yeast fitness was no more than 0.5.

On to C11U U19A C29G, for which the yeast fitness was 0.704.

Consider U16G C29U C30U, for which the yeast fitness is no more than 0.5.

For U8C A37G G50A A69U, the yeast fitness was no more than 0.5.

Regarding G6A C62A A70C, the yeast fitness came to 0.636.

Consider A14G A37C G56A, for which the yeast fitness was no more than 0.5.

A15C U35C C46G: the yeast fitness came out at 0.67.

Regarding C4U A36G C61U, the yeast fitness was found to be 0.73.

Regarding G9A G10A C55A A65U G67C, the yeast fitness was found to be 0.506.

Consider A15G G17A C30A C61A, for which the yeast fitness is no more than 0.5.

For the variant A20C G41C C66G, the yeast fitness is no more than 0.5.

In the case of A20G C29G C49U G68A, the yeast fitness was no more than 0.5.

Turning to C34U G38C C55A, the yeast fitness was no more than 0.5.

G12A G23A C27G C30G: the yeast fitness was no more than 0.5.

Regarding C4G C29U A36C A40U C55G, the yeast fitness is no more than 0.5.

As for A21G G23A C27U C66U, the yeast fitness worked out at 0.533.

As for C5U C24U A36G C46A U47C C55A G67A, the yeast fitness is no more than 0.5.

As to U2A C11U G17A C29G C31G A37C C66A, the yeast fitness is no more than 0.5.

Regarding C31G A40G G52C, the yeast fitness was no more than 0.5.

Turning to A14G G25A C30A, the yeast fitness worked out at 0.563.

With G12A A57G A69C, the yeast fitness is no more than 0.5.

As to G9A G52A, the yeast fitness amounted to 0.687.

(Values after the RNAGym collection of RNA variant scans (doi:10.1126/science.aae0568).)
